This note sets out measurements from ChEMBL document CHEMBL1129380, “Synthesis, activity, and molecular modeling of a new series of tricyclic pyridazinones as selective aldose reductase inhibitors” (J Med Chem, 1996).

One test is filed under the species Bos taurus. Briefly: Inhibition of Aldehyde reductase 1. Also on record: concentration or dose not given beside the values. As to conditions: concentration not given here. In short, it runs like this: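 Partially purified bovine kidney ALR1 (ammonium sulfate fractionation plus DEAE-52 batch step, 11.3 mU/mg), at 3.5 mU/mL. Assay at 37 °C with 20 mM D-glucuronate and 0.12 mM NADPH in 0.1 M sodium phosphate, pH 7.2. Inhibitor added in DMSO, kept at 1%. NADPH oxidation read at 340 nm against a substrate-free blank. IC50 from the log dose–inhibition curve, duplicates.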

In test [1] the target is Aldo-keto reductase family 1 member B1 (Bos taurus, UniProt P16116). Briefly: (§1) Evaluated for inhibition of Aldose reductase 2. In short, it runs like this: (§2)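 Calf lens ALR2, partially purified by DE-52 (6.5 mU/mg), at 3.5 mU/mL. Assay at 37 °C with 4.7 mM D,L-glyceraldehyde and 0.11 mM NADPH in 0.25 M sodium phosphate, pH 6.8, with 0.38 M ammonium sulfate. Inhibitor in DMSO (1% final). A340 decrease corrected by a no-substrate blank.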

Test [2] addresses Sorbitol dehydrogenase (Ovis aries) (UniProt P07846). The experiment in a line: Inhibition of sorbitol dehydrogenase from sheep liver (40 U/mg of protein).
Test [3] addresses T1, Glutathione reductase, mitochondrial (Homo sapiens) (UniProt P00390).
T1 sequence (whole entry): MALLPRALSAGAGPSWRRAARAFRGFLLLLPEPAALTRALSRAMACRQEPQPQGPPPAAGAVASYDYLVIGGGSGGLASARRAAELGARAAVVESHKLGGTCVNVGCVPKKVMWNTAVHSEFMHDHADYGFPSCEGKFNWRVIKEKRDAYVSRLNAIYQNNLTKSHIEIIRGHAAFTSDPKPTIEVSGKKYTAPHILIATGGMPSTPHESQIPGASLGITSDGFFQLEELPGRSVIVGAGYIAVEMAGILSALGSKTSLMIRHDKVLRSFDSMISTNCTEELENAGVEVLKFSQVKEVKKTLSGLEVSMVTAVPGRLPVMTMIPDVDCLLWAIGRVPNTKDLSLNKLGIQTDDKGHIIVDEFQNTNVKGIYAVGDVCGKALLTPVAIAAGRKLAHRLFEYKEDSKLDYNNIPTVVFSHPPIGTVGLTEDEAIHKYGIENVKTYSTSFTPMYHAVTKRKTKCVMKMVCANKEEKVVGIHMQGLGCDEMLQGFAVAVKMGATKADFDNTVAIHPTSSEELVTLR
Briefly: Inhibition of glutathione reductase at 149 uM. As to conditions: Saccharomyces cerevisiae.

The target in test [4] is T2, Glutathione reductase, mitochondrial (Homo sapiens, UniProt P00390).
T2 sequence (P00390 whole entry): T1 sequence (whole entry)
The experiment in a line: (§3) Inhibition of glutathione reductase. Further details: species or system Saccharomyces cerevisiae.

Test [5] deals with Aldo-keto reductase family 1 member B1 (Bos taurus) (UniProt P16116). Described as §1. In short, it runs like this: as §2
Test [6] addresses T1, Glutathione reductase, mitochondrial (Homo sapiens). The test is described as §3. The note with it: Saccharomyces cerevisiae; concentration not given here.
Test [7] shares this target. Briefly: Inhibition of glutathione reductase at 138 uM. The note with it: Saccharomyces cerevisiae.
Test [8] deals with Sorbitol dehydrogenase (Ovis aries) (UniProt P07846). Briefly: Inhibition of sorbitol dehydrogenase from sheep liver (40 U/mg of protein). The note with it: concentration not given here.

As usually defined, the inhibition is the drop in the measured response relative to a control, in per cent. In general, IC50 refers to the midpoint of a concentration-inhibition curve. Usually Inhibition stands for the percentage by which the read-out fell short of the control.

The structures appear in SMILES notation.

Chain of Sorbitol dehydrogenase (Ovis aries) (P07846 whole entry, looked up): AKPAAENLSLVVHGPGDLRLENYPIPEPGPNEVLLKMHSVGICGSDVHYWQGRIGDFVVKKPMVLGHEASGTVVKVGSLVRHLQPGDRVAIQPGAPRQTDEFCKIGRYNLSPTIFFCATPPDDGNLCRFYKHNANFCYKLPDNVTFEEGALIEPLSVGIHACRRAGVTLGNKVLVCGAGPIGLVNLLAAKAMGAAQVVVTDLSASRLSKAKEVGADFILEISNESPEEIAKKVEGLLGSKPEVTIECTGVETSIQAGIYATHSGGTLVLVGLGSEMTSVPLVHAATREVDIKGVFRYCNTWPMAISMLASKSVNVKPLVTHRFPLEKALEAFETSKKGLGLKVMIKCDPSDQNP

For the compound `Cc1cc(C)c2c(c1)C1=NN(CC(=O)O)C(=O)CC1CC2` (stereo unspecified), the inhibition in the test filed under Bos taurus is 21.8%. The same compound yielded an IC50 in test [1] of 63.5 µM.
For `O=C(O)CCn1nc2c(cc1=O)CCc1ccccc1-2`, the inhibition in the test filed under Bos taurus stood at 32.7%. Moreover, the values for the IC50 in test [1] and in test [2] were 133 µM and “No inhibition”, respectively.
With `COc1cc2c(cc1OC)-c1nn(CC(=O)O)c(=O)cc1C2`, the inhibition in the test filed under Bos taurus was 44.1%; in test [3], 11.2%. In addition, the half-maximal inhibitory concentration (IC50) in [1] is 26.4 µM; in test [2] it was “No inhibition”.
For `O=C(O)Cn1nc2c(cc1=O)CCCc1ccccc1-2`, in the test listed under Bos taurus, the inhibition is 15.1%. Further, the half-maximal inhibitory concentration (IC50) was 76.2 µM in test [1] and “No inhibition” in test [2].
Consider `O=C(O)c1c2c(n[nH]c1=O)-c1ccccc1CC2`, for which the Inhibition in test [4] was 18.9%.
For `O=C(O)c1c2c(n[nH]c1=O)-c1ccccc1CCC2`, the values for the inhibition (in the test listed under Bos taurus; in test [5]) were 6.8% and 13.2%, respectively.
`COc1cc2c(cc1OC)-c1nn(CC(=O)O)c(=O)cc1CC2`: the inhibition in the test filed under Bos taurus came to 11.3%. Further, the 50% inhibitory concentration (IC50) in [1] was 114 µM; in [2], “No inhibition”.
Regarding `O=C(O)Cn1nc2c(cc1=O)Cc1ccccc1-2`, the inhibition in test [6] came out at 9.4%; in [5], 35.8%. Besides, the concentration for half-maximal inhibition (IC50) entry in test [2] is “No inhibition”.
Regarding `Cc1cc(C)c2c(c1)-c1nn(CCCC(=O)O)c(=O)cc1CC2`, the inhibition in the test listed under Bos taurus was found to be 22.1%. In addition, the IC50 in test [1] is 17.4 µM; in [2] it was “No inhibition”.
In [7], `O=C(O)Cn1nc2c(cc1=O)CCc1ccccc1-2` yielded an inhibition of 4.2%. The figures for the IC50 in test [1] and in test [2] were 12.6 µM and “No inhibition”, respectively.
On to `COc1cc2c(cc1OC)-c1nn(CCC(=O)O)c(=O)cc1CC2`, for which the inhibition in the test filed under Bos taurus turned out to be 8%. Moreover, the IC50 is 162 µM in [1] and “No inhibition” in test [2].
For the compound `O=C(O)c1c(O)nnc2c1CCc1ccccc1-2`, the inhibition is 8.3% in the test listed under Bos taurus and 9.9% in [5]. The half-inhibitory concentration (IC50) result in [2] was “No inhibition”.
As to `O=C(O)c1c(O)nnc2c1Cc1ccccc1-2`, the inhibition in the test listed under Bos taurus is 0%; in test [5] it was 5.3%. This compound returned an Inhibition in test [4] of 12.3%. Moreover, in [2], the 50% inhibitory concentration (IC50) result is on record as “No inhibition”.
For `O=C(O)Cn1nc2c(c(C(=O)O)c1=O)Cc1ccccc1-2`, the inhibition is 22.3% in [6] and 32.4% in test [5]. Further, the IC50 entry in [2] was “No inhibition”.
Compound `O=C(O)Cn1nc2c(c(C(=O)O)c1=O)CCc1ccccc1-2` had an inhibition in [6] of 23.7%. Moreover, the IC50 in test [1] was 33 µM; in [2], “No inhibition”.
`COc1cc2c(cc1OC)-c1nn(CCCC(=O)O)c(=O)cc1CC2` returned an inhibition in the test filed under Bos taurus of 10.1%. For the same compound, the half-inhibitory concentration (IC50) in test [1] is 7.56 µM; in test [2], “No inhibition”.
For the compound `O=C(O)Cn1nc2c(c(C(=O)O)c1=O)CCCc1ccccc1-2`, the inhibition in the test listed under Bos taurus worked out at 10.3%; in test [5], 12.1%.
On to `Cc1cc(C)c2c(c1)-c1nn(CCC(=O)O)c(=O)cc1CC2`, for which the IC50 in test [1] is 51.5 µM; in test [2], “No inhibition”.
With `COc1ccc2c(C(=S)N(C)CC(=O)O)cccc2c1C(F)(F)F` [TOLRESTAT], the inhibition in test [8] amounted to 16.4%.
With `Cc1cc(C)c2c(c1)-c1nn(CC(=O)O)c(=O)cc1CC2`, the values for the 50% inhibitory concentration (IC50) in test [1] and in test [2] were 6.44 µM and “No inhibition”, respectively.
`O=C1NC(=O)[C@@]2(CCOc3ccc(F)cc32)N1` [SORBINIL]: in test [2], the half-maximal inhibitory concentration (IC50) result is reported as “No inhibition”.
For the compound `O=C(O)CCCn1nc2c(cc1=O)CCc1ccccc1-2`, the figures for the IC50 in test [1] and in [2] were 11.4 µM and “No inhibition”, respectively.
